ChEMBL document CHEMBL1135528, “Monocyclic human tachykinin NK-2 receptor antagonists as evolution of a potent bicyclic antagonist: QSAR and site-directed mutagenesis studies” (J Med Chem, 2002)
Substitutions are numbered along the chain they refer to. Activity calls are given as the source filed them. No cut-off for these calls is given here. *1 amine or outer side, *2 acyl side, *3 side chain or, on linkers, in order; H or OH if unused. Where a SMILES comes first, the peptide text is derived from it. Bridges are numbered along the chain shown (N, C = ends). [ ]: non-standard residue; d: D form. Suc = O=C(CCC(=O)[*:2])[*:1]; Dap = NC[C@H](N)C(=O)O

Legend:
Substance-K receptor = target: T1, Substance-K receptor (Homo sapiens, UniProt P21452); test: Inhibitory affinity constant (pKi) against tachykinin receptor 2 (NK-2R) using heterologous competition experiments
T1 sequence (P21452 whole entry): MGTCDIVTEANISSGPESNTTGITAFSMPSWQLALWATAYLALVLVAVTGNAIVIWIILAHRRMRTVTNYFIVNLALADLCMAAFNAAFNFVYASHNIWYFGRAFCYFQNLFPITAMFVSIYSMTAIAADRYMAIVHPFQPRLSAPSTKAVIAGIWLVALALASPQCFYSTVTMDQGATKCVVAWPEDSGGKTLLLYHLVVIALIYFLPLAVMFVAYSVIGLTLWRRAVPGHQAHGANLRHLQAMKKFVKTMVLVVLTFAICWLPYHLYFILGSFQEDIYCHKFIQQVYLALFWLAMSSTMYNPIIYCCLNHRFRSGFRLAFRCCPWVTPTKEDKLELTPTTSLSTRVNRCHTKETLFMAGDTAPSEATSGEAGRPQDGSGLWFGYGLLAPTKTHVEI
How it was run: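 Buffer was 50 mM Tris-HCl pH 7.4. Competitors ranged 0.3 pM–10 μM. Filter-bound radioactivity was counted, and pKi was obtained by fitting competition curves. Mean ± sem of duplicate experiments.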

[1] = tested on: T2, Substance-K receptor (Homo sapiens), P21452 [C167A]
T2 sequence (whole entry): T1 sequence (P21452 whole entry) with C167A

[2] = tested on: Substance-K receptor (Homo sapiens), P21452 [F112A]
Chain of Substance-K receptor (Homo sapiens), P21452 [F112A] (P21452 whole entry F112A): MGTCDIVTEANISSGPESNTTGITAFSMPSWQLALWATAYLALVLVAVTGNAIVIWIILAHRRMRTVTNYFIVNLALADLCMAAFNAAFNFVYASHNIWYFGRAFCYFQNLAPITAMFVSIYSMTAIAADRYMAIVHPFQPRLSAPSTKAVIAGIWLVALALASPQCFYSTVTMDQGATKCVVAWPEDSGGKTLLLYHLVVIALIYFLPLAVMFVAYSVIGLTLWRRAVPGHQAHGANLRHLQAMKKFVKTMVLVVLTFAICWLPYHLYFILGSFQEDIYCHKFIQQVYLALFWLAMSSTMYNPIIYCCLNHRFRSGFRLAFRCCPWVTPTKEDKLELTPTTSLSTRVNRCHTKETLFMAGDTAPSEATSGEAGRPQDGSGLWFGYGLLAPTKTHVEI

[3] = tested on: Substance-K receptor (Homo sapiens), P21452 [F293A]
Chain of Substance-K receptor (Homo sapiens), P21452 [F293A] (P21452 whole entry F293A): as the sequence (P21452 whole entry F112A) above, with A112F, F293A counted along it

[4] = tested on: Substance-K receptor (Homo sapiens), P21452 [H198A]
Chain of Substance-K receptor (Homo sapiens), P21452 [H198A] (P21452 whole entry H198A): as the sequence (P21452 whole entry F112A) above, with A112F, H198A counted along it

[5] = tested on: Substance-K receptor (Homo sapiens), P21452 [I202F]
Chain of Substance-K receptor (Homo sapiens), P21452 [I202F] (P21452 whole entry I202F): as the sequence (P21452 whole entry F112A) above, with A112F, I202F counted along it

[6] = tested on: Substance-K receptor (Homo sapiens), P21452 [N110A]
Chain of Substance-K receptor (Homo sapiens), P21452 [N110A] (P21452 whole entry N110A): as the sequence (P21452 whole entry F112A) above, with N110A, A112F counted along it

[7] = tested on: Substance-K receptor (Homo sapiens), P21452 [Q166A]
Chain of Substance-K receptor (Homo sapiens), P21452 [Q166A] (P21452 whole entry Q166A): as the sequence (P21452 whole entry F112A) above, with A112F, Q166A counted along it

[8] = tested on: T3, Substance-K receptor (Homo sapiens), P21452 [S170A]
T3 sequence (whole entry): T1 sequence (P21452 whole entry) with S170A

[9] = tested on: Substance-K receptor (Homo sapiens), P21452 [T171A]
Chain of Substance-K receptor (Homo sapiens), P21452 [T171A] (P21452 whole entry T171A): as the sequence (P21452 whole entry F112A) above, with A112F, T171A counted along it

[10] = tested on: T4, Substance-K receptor (Homo sapiens), P21452 [W263A]
T4 sequence (whole entry): T1 sequence (P21452 whole entry) with W263A

[11] = tested on: Substance-K receptor (Homo sapiens), P21452 [Y107A]
Chain of Substance-K receptor (Homo sapiens), P21452 [Y107A] (P21452 whole entry Y107A): as the sequence (P21452 whole entry F112A) above, with Y107A, A112F counted along it

[12] = tested on: Substance-K receptor (Homo sapiens), P21452 [Y169A]
Chain of Substance-K receptor (Homo sapiens), P21452 [Y169A] (P21452 whole entry Y169A): as the sequence (P21452 whole entry F112A) above, with A112F, Y169A counted along it

[13] = tested on: Substance-K receptor (Homo sapiens), P21452 [Y206F]
Chain of Substance-K receptor (Homo sapiens), P21452 [Y206F] (P21452 whole entry Y206F): as the sequence (P21452 whole entry F112A) above, with A112F, Y206F counted along it

[14] = tested on: Substance-K receptor (Homo sapiens), P21452 [Y269A]
Chain of Substance-K receptor (Homo sapiens), P21452 [Y269A] (P21452 whole entry Y269A): as the sequence (P21452 whole entry F112A) above, with A112F, Y269A counted along it

[15] = tested on: Substance-K receptor (Homo sapiens), P21452 [Y269F]
Chain of Substance-K receptor (Homo sapiens), P21452 [Y269F] (P21452 whole entry Y269F): as the sequence (P21452 whole entry F112A) above, with A112F, Y269F counted along it

[16] = tested on: Substance-K receptor (Homo sapiens), P21452 [Y289F]
Chain of Substance-K receptor (Homo sapiens), P21452 [Y289F] (P21452 whole entry Y289F): as the sequence (P21452 whole entry F112A) above, with A112F, Y289F counted along it

[17] = tested on: Substance-K receptor (Homo sapiens), P21452 [Y289T]
Chain of Substance-K receptor (Homo sapiens), P21452 [Y289T] (P21452 whole entry Y289T): as the sequence (P21452 whole entry F112A) above, with A112F, Y289T counted along it

[18] = tested on: T5, Substance-K receptor (Homo sapiens), P21452 [Y266F]
T5 sequence (whole entry): T1 sequence (P21452 whole entry) with Y266F

Question: For `O=C1C[C@@H](N2CCOCC2)C(=O)NC[C@@H](Cc2ccccc2)NC(=O)[C@H](Cc2ccccc2)NC(=O)[C@H](Cc2c[nH]c3ccccc23)N1`, which Ki (Substance-K receptor) is on record?
Answer: Its Ki is 0.158 nM.

Question: With `NC(=O)[C@@H]1CNC(=O)CCC(=O)N[C@@H](Cc2c[nH]c3ccccc23)C(=O)N[C@@H](Cc2ccccc2)C(=O)N1` (Trp-Phe-[Dap]-NH2; linker N-3 via Suc) as the compound, how does the Ki (Substance-K receptor) read?
Answer: The Ki was 3980 nM.

Question: How did the Ki (Substance-K receptor) turn out when `N=C(N)NCC(=O)N[C@H]1CC(=O)N[C@@H](Cc2c[nH]c3ccccc23)C(=O)N[C@@H](Cc2ccccc2)C(=O)N[C@H](Cc2ccccc2)CNC1=O` was run?
Answer: Its Ki is 3.98 nM.

Question: Which Ki (Substance-K receptor) does the source give for `N[C@H]1CC(=O)NC[C@@H](Cc2ccccc2)NC(=O)[C@H](Cc2ccccc2)NC(=O)[C@H](Cc2c[nH]c3ccccc23)NC1=O` here?
Answer: Its Ki is 3.16 nM.

Question: Which Ki (Substance-K receptor) does the source give for `O=C1CCCNC(=O)[C@@H](Cc2ccccc2)NC(=O)[C@H](Cc2ccccc2)NC(=O)[C@H](Cc2c[nH]c3ccccc23)N1` here?
Answer: The Ki was 316 nM.

Question: How did the Ki (Substance-K receptor) turn out when `O=C1C[C@@H](C(=O)O)NC(=O)[C@@H](Cc2ccc(Cl)c(Cl)c2)NC(=O)[C@H](Cc2ccccc2)NC(=O)[C@H](Cc2c[nH]c3ccccc23)N1` was run?
Answer: Its Ki is 398 nM.

Question: `O=C1C[C@@H](NC(=O)CN2CCOCC2)C(=O)NC[C@@H](Cc2ccccc2)NC(=O)[C@H](Cc2ccccc2)NC(=O)[C@H](Cc2c[nH]c3ccccc23)N1` was tested. Which Ki (Substance-K receptor) did it give?
Answer: The Ki was 0.316 nM.

Question: With `O=C1C[C@H](NC(=O)[C@]2(O)C[C@@H](O)[C@@H](O)[C@H](O)C2)C(=O)NC[C@@H](Cc2ccccc2)NC(=O)[C@H](Cc2ccccc2)NC(=O)[C@H](Cc2c[nH]c3ccccc23)N1` as the compound, how does the Ki (Substance-K receptor) read?
Answer: Its Ki is 6.31 nM.

Question: How did the Ki (Substance-K receptor) turn out when `C=CCOC(=O)[C@@H]1CC(=O)N[C@@H](Cc2c[nH]c3ccccc23)C(=O)N[C@@H](Cc2ccccc2)C(=O)N[C@H](Cc2ccc(Cl)c(Cl)c2)C(=O)N1` was run?
Answer: Its Ki is 316 nM.

Question: Which Ki (Substance-K receptor) does the source give for `O=C1C[C@H](N2CCOCC2)C(=O)NC[C@@H](Cc2ccccc2)NC(=O)[C@H](Cc2ccccc2)NC(=O)[C@H](Cc2c[nH]c3ccccc23)N1` here?
Answer: Its Ki is 0.794 nM.

Question: Which Ki (Substance-K receptor) does the source give for `O=C(N[C@H]1CCCCN(Cc2ccccc2)C(=O)[C@H](Cc2ccccc2)NC(=O)[C@H](Cc2c[nH]c3ccccc23)NC1=O)OCc1ccccc1` here?
Answer: The Ki was 5.01 nM.

Question: With `N[C@H]1CC(=O)N[C@@H](Cc2c[nH]c3ccccc23)C(=O)N[C@@H](Cc2ccccc2)C(=O)N[C@H](Cc2ccccc2)CNC1=O` as the compound, how does the Ki (Substance-K receptor) read?
Answer: Its Ki is 3.16 nM.

Question: How did the Ki (Substance-K receptor) turn out when `O=C(O)CCC(=O)N[C@H]1CC(=O)N[C@@H](Cc2c[nH]c3ccccc23)C(=O)N[C@@H](Cc2ccccc2)C(=O)N[C@H](Cc2ccccc2)CNC1=O` was run?
Answer: The Ki was 12.6 nM.

Question: With `O=C1C[C@@H](NC(=O)CN2CCC(N3CCCCC3)CC2)C(=O)NC[C@H](Cc2ccccc2)NC(=O)[C@H](Cc2ccccc2)NC(=O)[C@H](Cc2c[nH]c3ccccc23)N1` as the compound, how does the Ki (Substance-K receptor) read?
Answer: Its Ki is 0.398 nM.

Question: How did the Ki (Substance-K receptor) turn out when `O=C1C[C@H](NCc2nn[nH]n2)C(=O)NC[C@@H](Cc2ccccc2)NC(=O)[C@H](Cc2ccccc2)NC(=O)[C@H](Cc2c[nH]c3ccccc23)N1` was run?
Answer: Its Ki is 1.58 nM.

Question: For `O=C1CCC(=O)N[C@@H](Cc2c[nH]c3ccccc23)C(=O)N[C@@H](Cc2ccccc2)C(=O)N[C@H](Cc2c[nH]c3ccccc23)CN1`, which Ki (Substance-K receptor) is on record?
Answer: The Ki was 3.16 nM.

Question: Which Ki (Substance-K receptor) does the source give for `NCCCC(=O)N[C@H]1CC(=O)N[C@@H](Cc2c[nH]c3ccccc23)C(=O)N[C@@H](Cc2ccccc2)C(=O)N[C@H](Cc2ccccc2)CNC1=O` here?
Answer: The Ki was 7.94 nM.

Question: `CSCC[C@H](NC(=O)[C@H](CC(C)C)NC(=O)CNC(=O)[C@@H](NC(=O)[C@H](Cc1ccccc1)NC(=O)[C@H](CO)NC(=O)[C@H](CC(=O)O)NC(=O)[C@@H](NC(=O)[C@H](CCCCN)NC(=O)[C@@H](N)Cc1c[nH]cn1)[C@@H](C)O)C(C)C)C(N)=O` was tested. Which UB [1] did it give?
Answer: Its UB is “inactive”.

Question: And the KD/Ki [2]?
Answer: The KD/Ki was 10.7 nM.

Question: What about the KD/Ki [3] of the same compound?
Answer: The KD/Ki was 40 nM.

Question: And the UB [4]?
Answer: The UB was “inactive”.

Question: And the KD/Ki [5]?
Answer: The KD/Ki was 2.1 nM.

Question: What about the UB [6] of the same compound?
Answer: The UB was “inactive”.

Question: What about the KD/Ki [7] of the same compound?
Answer: The KD/Ki was 6.6 nM.

Question: What about the KD/Ki [8] of the same compound?
Answer: The KD/Ki was 1.9 nM.

Question: What about the KD/Ki [9] of the same compound?
Answer: Its KD/Ki is 5.9 nM.

Question: What about the UB [10] of the same compound?
Answer: Its UB is “inactive”.

Question: What about the KD/Ki [11] of the same compound?
Answer: Its KD/Ki is 0.5 nM.

Question: And the UB [12]?
Answer: The UB was “inactive”.

Question: What about the KD/Ki [13] of the same compound?
Answer: The KD/Ki was 5.9 nM.

Question: What about the UB [14] of the same compound?
Answer: Its UB is “inactive”.

Question: And the KD/Ki [15]?
Answer: The KD/Ki was 5.3 nM.

Question: And the KD/Ki [16]?
Answer: The KD/Ki was 2 nM.

Question: And the UB [17]?
Answer: Its UB is “inactive”.

Question: What about the KD/Ki [18] of the same compound?
Answer: Its KD/Ki is 2.8 nM.
